Data reported in ChEMBL document CHEMBL4402549, “Benzothiazole-Based LRRK2 Inhibitors as Wnt Enhancers and Promoters of Oligodendrocytic Fate” (J Med Chem, 2020).
Blank lines part the entries; values can stand above or below the compound they belong to. Activity calls are given as the source filed them. The calls are words filed in the database; no cut-off is given here.

Assays:
[1] = molecular target: T1, Leucine-rich repeat serine/threonine-protein kinase 2 (Homo sapiens, UniProt Q5S007); test: Inhibition of wild type human GST-tagged LRRK2 (970 to 2527 residues) expressed in baculovirus expression system assessed as reduction in ADP formation at 10 uM using LRRKtide as substrate measured after 1 hr in presence of ATP by Adapta assay relative to control
Outline: (§1)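 Fluorescence immunoassay detecting ADP formed by the kinase reaction. Each compound screened at a single fixed concentration of 10 µM and reported as percent inhibition.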

[2] = molecular target: T1, Leucine-rich repeat serine/threonine-protein kinase 2; test: Inhibition of wild type human GST-tagged LRRK2 (970 to 2527 residues) expressed in baculovirus expression system assessed as reduction in ADP formation using LRRKtide as substrate measured after 1 hr in presence of ATP by Adapta assay
Outline: (§2)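 Fluorescence immunoassay detecting ADP formed in the kinase reaction. Dose-response run at ten concentrations per compound in two independent experiments. IC50 given ± standard deviation.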

[3] = test system: Leucine-rich repeat serine/threonine-protein kinase 2 (Homo sapiens), Q5S007 [G2019S]; test: Inhibition of human GST-tagged LRRK2 G2019S mutant (970 to 2527 residues) expressed in baculovirus expression system assessed as reduction in ADP formation at 10 uM using LRRKtide as substrate measured after 1 hr in presence of ATP by Adapta assay relative to control; outline: as §1
[4] = molecular target: Leucine-rich repeat serine/threonine-protein kinase 2 (Homo sapiens, UniProt Q5S007, G2019S); test: Inhibition of human GST-tagged LRRK2 G2019S mutant (970 to 2527 residues) expressed in baculovirus expression system assessed as reduction in ADP formation using LRRKtide as substrate measured after 1 hr in presence of ATP by Adapta assay; outline: as §2
[5] = Permeability of compound in PBS/EtOH buffer (7:3) at 100 ul and pH 7.4 after 2 hrs and 30 mins by UV plate reader based PAMPA-BBB assay; format: ADME; details: read-out: permeability
Outline: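 PAMPA-BBB using porcine brain lipid membrane; in vitro permeability (Pe) determined alongside ten commercial drugs whose reported Pe values validated the assay; compounds classed CNS+ from Pe.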

[6] = molecular target: T1, Leucine-rich repeat serine/threonine-protein kinase 2; test: (§3) Inhibition of LRRK2 in human iPSC derived neuronal progenitor cells stably expressing TCF/LEF luciferase reporter gene assessed as modulation of Wnt/beta-catenin signaling pathway by measuring TCF/LEF dependent beta-catenin mediated transcriptional activity at 1 uM measured after 24 hrs in presence of Wnt3a by Steady-Glo luciferase assay relative to control
Outline: (§4)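 TCF/LEF luciferase reporter assay in human cells stimulated with Wnt3a supplied as Wnt3a-expressing cell conditioned medium; compounds at fixed 1 or 10 µM. Reporter activity expressed as fold increase over DMSO vehicle.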

[7] = molecular target: T1, Leucine-rich repeat serine/threonine-protein kinase 2; test: as §3, with “10” for “1”; outline: as §4
[8] = molecular target: T1, Leucine-rich repeat serine/threonine-protein kinase 2; test: as §3, with “activity” for “activity at 1 uM”
Outline: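 TCF/LEF luciferase reporter activity measured with Wnt3a supplied as conditioned medium from Wnt3a-expressing cells. Compounds screened at 1 and 10 µM. For dose curves, serial dilutions spanned 0.01–20.00 µM, with each concentration repeated eight times. Values are fold increase over DMSO vehicle (average ± SD for the curves).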

Mus musculus [9] = organism: Mus musculus; test: Induction of neurogenesis in C57/BL6 mouse neural stem cells derived neurospheres isolated from adult ventricular-subventricular zone assessed as increase in neurosphere size at 1 to 5 uM measured after 4 days in presence of FGF or EGF by bright field microscopy analysis; format: functional
Outline: (§5)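 Primary neurospheres from adult mouse V-SVZ neural stem and progenitor cells, cultured 4 days with FGF and EGF and compound at 1 or 5 µM; DMSO vehicle control, PF06447475 as reference LRRK2 inhibitor. Proliferation read as total neurosphere area per bright-field field by ImageJ macro, expressed relative to DMSO (=100); 6 fields per triplicate, three independent experiments, mean ± SEM.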

[10] = Induction of neurogenesis in C57/BL6 mouse neural stem cells derived neurospheres isolated from adult ventricular-subventricular zone assessed as increase in total area of neurosphere at 1 to 5 uM measured after 4 days in presence of FGF or EGF by bright field microscopy analysis relative to control; format: functional; outline: as §5
Mus musculus [11] = organism: Mus musculus; test: Induction of neurogenesis in C57/BL6 mouse neuronal progenitor cells derived neurospheres isolated from adult ventricular-subventricular zone assessed as increase in neurosphere size at 1 to 5 uM measured after 4 days in presence of FGF or EGF by bright field microscopy analysis; format: functional; outline: as §5
[12] = molecular target: T1, Leucine-rich repeat serine/threonine-protein kinase 2; test: Inhibition of LRRK2 in human iPSC derived neuronal progenitor cells stably expressing TCF/LEF luciferase reporter gene assessed as increase in AXIN2 mRNA expression in absence of Wnt3a by TaqMan probe based RT-PCR analysis
[13] = molecular target: T1, Leucine-rich repeat serine/threonine-protein kinase 2; test: Inhibition of LRRK2 in human iPSC derived neuronal progenitor cells stably expressing TCF/LEF luciferase reporter gene assessed as increase in AXIN2 mRNA expression in presence of Wnt3a by TaqMan probe based RT-PCR analysis
[14] = molecular target: Leucine-rich repeat serine/threonine-protein kinase 2 (Mus musculus) (UniProt Q5S006); test: Inhibition of LRRK2 in C57/BL6 mouse neural stem cells derived neurospheres isolated from adult ventricular-subventricular zone assessed as differentiation of neurospheres forming CNPase positive oligodendrocytes at 1 uM treated for 6 days and measured on day 7 by bisbenzimide staining based confocal microscopy
Outline: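 Dissociated adult V-SVZ neurosphere cells plated on poly-ornithine/fibronectin and cultured 6 days without mitogens with compound at 1 µM, PF-475 reference, DMSO control; fixed day 7. Immunostained for CNPase (oligodendrocytes), β3-tubulin, GFAP, bisbenzimide nuclei; confocal counts of positive cells as % of total; 4 fields per triplicate, two independent experiments, mean ± SEM.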

[15] = molecular target: Leucine-rich repeat serine/threonine-protein kinase 2 (Mus musculus) (UniProt Q5S006); test: Inhibition of LRRK2 in C57/BL6 mouse neural stem cells derived neurospheres isolated from adult ventricular-subventricular zone assessed as reduction in Rab10 phosphorylation at 10 uM using Rab10 as substrate measured after 7 days in presence of mitogens by Western blot analysis
Outline: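 Neurosphere cultures from adult mouse SVZ (2 male mice) grown 7 days with mitogens, treated with compound at 10 µM or DMSO. Cell pellets immunoblotted with monoclonal anti-phospho-Rab10 (T73); p-Rab10 quantified over three experiments, mean ± SEM.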

[16] = molecular target: T1, Leucine-rich repeat serine/threonine-protein kinase 2; test: Inhibition of wild-type human partial length LRRK2 (H970 to E2527 residues) expressed in mammalian expression system at 10 uM by Kinomescan method relative to control
[17] = molecular target: Leucine-rich repeat serine/threonine-protein kinase 2 (Mus musculus) (UniProt Q5S006); test: Inhibition of LRRK2 in C57/BL6 mouse neural stem cells derived neurospheres isolated from adult ventricular-subventricular zone assessed as increase in neurosphere proliferation at 1 uM measured after 4 days presence of FGF or EGF by bright field microscopy analysis

Sequence of Leucine-rich repeat serine/threonine-protein kinase 2 (Mus musculus) (Q5S006 whole entry): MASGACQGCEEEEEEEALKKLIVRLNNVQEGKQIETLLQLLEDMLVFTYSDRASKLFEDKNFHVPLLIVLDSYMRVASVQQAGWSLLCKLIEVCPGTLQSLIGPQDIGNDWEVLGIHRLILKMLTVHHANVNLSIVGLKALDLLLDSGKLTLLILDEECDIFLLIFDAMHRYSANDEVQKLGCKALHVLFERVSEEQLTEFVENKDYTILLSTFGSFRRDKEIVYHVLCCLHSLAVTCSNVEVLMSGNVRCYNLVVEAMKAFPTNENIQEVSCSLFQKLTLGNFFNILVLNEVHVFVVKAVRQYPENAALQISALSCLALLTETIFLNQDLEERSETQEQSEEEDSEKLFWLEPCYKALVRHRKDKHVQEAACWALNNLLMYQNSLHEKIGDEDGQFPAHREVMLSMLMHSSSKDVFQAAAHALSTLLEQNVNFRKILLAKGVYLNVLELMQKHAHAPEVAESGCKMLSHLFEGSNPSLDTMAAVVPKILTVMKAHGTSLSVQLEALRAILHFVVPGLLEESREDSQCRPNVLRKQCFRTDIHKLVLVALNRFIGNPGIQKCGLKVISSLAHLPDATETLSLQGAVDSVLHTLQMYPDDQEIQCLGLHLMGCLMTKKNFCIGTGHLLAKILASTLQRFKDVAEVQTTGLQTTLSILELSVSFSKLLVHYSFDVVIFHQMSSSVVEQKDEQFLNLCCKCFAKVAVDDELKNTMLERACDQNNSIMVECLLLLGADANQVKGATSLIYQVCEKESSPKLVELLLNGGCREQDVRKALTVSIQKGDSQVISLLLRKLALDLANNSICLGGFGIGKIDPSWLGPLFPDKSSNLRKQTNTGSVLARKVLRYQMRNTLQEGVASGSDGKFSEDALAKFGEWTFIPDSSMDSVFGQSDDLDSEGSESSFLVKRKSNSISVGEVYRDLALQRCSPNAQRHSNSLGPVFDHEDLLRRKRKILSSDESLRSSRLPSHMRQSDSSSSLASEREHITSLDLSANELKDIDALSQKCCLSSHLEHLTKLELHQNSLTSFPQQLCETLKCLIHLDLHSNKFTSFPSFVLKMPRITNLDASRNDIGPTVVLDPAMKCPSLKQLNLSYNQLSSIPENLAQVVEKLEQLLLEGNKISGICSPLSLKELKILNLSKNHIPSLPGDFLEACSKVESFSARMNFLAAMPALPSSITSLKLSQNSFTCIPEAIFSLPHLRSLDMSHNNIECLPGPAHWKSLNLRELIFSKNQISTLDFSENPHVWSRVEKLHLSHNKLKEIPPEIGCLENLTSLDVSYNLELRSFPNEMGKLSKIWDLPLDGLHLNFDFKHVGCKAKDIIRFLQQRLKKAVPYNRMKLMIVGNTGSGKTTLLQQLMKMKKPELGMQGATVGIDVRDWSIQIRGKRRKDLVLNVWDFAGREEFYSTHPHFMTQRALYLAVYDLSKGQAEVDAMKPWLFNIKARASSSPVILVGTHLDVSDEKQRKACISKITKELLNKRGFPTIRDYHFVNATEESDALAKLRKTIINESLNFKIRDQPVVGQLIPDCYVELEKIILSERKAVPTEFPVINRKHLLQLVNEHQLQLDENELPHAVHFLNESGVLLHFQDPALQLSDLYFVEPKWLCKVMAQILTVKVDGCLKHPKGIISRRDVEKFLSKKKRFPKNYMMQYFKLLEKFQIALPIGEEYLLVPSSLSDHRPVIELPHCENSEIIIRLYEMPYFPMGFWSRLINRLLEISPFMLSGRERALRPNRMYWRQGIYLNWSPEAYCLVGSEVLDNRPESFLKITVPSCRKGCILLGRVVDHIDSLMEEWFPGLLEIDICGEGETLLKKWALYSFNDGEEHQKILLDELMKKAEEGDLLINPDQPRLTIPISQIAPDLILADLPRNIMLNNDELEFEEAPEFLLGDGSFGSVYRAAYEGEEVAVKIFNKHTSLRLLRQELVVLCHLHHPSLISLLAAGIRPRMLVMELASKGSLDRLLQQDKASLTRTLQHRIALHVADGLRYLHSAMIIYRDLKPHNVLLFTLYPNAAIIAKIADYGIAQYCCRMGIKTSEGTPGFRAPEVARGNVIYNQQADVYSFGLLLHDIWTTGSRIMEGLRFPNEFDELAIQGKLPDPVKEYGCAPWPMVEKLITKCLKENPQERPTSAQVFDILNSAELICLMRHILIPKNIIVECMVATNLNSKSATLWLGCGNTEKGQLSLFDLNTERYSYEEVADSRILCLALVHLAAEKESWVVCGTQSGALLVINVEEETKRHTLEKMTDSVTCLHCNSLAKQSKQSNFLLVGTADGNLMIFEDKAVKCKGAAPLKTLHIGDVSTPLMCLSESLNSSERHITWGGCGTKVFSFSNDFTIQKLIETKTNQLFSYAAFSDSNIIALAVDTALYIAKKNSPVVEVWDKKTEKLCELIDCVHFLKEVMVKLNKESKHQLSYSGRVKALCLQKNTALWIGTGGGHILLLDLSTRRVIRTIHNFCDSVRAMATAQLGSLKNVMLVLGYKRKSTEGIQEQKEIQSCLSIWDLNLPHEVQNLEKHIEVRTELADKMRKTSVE
Sequence of Leucine-rich repeat serine/threonine-protein kinase 2 (Homo sapiens, UniProt Q5S007, G2019S) (Q5S007 whole entry G2019S, the tested form may be a part): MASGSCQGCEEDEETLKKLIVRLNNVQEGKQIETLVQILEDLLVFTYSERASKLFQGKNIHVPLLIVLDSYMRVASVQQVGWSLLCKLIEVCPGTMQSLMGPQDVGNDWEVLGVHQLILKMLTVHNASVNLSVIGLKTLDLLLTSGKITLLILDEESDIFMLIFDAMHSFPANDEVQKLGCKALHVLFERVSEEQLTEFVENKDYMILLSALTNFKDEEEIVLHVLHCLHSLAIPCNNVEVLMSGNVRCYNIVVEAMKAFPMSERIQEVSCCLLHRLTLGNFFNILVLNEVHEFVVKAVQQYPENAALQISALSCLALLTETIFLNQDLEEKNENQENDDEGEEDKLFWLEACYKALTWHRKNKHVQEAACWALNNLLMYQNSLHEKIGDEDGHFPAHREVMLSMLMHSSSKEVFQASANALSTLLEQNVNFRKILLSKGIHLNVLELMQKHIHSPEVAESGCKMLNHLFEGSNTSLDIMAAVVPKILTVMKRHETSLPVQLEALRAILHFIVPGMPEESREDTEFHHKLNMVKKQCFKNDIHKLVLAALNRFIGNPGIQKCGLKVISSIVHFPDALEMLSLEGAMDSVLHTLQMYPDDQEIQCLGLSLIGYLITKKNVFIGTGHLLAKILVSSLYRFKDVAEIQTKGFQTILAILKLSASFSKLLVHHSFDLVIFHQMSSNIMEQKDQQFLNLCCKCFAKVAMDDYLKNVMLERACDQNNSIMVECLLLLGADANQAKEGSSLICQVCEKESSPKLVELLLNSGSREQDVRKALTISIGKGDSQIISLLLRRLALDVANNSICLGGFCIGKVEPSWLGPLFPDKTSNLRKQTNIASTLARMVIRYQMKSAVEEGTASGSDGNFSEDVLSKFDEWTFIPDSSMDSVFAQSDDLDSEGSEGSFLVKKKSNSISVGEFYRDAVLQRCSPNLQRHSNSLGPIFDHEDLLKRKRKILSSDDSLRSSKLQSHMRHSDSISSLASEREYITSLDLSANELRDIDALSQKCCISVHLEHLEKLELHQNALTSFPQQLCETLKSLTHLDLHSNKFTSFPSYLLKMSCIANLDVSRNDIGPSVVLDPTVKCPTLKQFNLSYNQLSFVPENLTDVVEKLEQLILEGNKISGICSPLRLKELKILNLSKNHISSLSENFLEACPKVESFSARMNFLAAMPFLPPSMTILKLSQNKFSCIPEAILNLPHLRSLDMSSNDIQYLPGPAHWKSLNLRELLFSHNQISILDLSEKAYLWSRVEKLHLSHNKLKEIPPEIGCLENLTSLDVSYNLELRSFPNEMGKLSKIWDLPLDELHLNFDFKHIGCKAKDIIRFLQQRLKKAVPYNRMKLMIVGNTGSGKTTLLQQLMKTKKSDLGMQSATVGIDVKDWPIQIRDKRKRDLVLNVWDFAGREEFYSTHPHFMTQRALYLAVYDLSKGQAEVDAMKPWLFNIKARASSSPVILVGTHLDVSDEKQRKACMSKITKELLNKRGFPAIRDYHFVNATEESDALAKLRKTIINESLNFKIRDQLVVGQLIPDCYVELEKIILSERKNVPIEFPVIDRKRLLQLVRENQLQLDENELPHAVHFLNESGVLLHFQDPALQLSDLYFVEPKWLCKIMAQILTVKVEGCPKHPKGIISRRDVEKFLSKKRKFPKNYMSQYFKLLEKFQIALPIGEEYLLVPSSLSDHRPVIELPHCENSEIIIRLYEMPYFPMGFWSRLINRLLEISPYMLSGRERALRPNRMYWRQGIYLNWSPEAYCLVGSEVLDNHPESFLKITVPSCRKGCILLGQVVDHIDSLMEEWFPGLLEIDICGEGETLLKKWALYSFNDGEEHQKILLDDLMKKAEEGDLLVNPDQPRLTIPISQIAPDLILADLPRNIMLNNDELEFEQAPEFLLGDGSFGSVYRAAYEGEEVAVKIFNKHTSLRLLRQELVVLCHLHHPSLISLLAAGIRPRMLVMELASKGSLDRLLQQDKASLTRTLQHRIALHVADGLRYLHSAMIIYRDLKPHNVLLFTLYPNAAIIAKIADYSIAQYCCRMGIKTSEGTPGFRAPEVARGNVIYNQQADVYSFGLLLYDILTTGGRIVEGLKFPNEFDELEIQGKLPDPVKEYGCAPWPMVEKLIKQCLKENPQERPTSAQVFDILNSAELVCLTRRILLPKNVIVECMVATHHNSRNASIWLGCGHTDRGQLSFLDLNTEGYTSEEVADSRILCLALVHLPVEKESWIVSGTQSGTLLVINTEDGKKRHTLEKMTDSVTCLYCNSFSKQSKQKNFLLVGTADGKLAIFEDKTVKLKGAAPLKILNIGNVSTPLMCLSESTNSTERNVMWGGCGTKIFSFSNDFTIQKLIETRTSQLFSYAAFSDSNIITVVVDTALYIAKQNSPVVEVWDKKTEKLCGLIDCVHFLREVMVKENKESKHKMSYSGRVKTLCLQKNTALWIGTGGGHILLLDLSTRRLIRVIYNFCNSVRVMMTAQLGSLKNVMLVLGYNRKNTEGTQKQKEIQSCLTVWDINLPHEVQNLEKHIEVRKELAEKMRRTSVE
Sequence of Leucine-rich repeat serine/threonine-protein kinase 2 (Homo sapiens), Q5S007 [G2019S] (Q5S007 whole entry G2019S, the tested form may be a part): as above
T1 sequence (Q5S007 whole entry, the tested form may be a part): as the sequence (Q5S007 whole entry G2019S, the tested form may be a part) above, with S2019G counted along it

SMILES: CCOc1ccc2nc(NC(=O)c3ccc(N4CCOCC4)cc3)sc2c1
inhibition [1]: 80%
IC50 [2]: 300 nM
inhibition [3]: 85%

SMILES: CC(C)c1ccc2nc(NC(=O)c3ccc(N4CCOCC4)cc3)sc2c1
inhibition [1]: 48%
IC50 [2]: 3490 nM
inhibition [3]: 70%
IC50 [4]: 1120 nM
Papp at 2.5 h [5]: 4.3 ×10⁻⁶ cm/s
fold change (FC) [6]: 1.19
fold change (FC) [7]: 1.22

SMILES: Cc1cc(-c2ccc3nc(Nc4ccccc4)nn3c2)cc(C)c1O
IC50 [2]: 20 nM
IC50 [4]: 20 nM

inhibition [1]: 32%
SMILES: O=C(Nc1nc2c(Cl)cccc2s1)c1ccc(N2CCOCC2)cc1

inhibition [1]: 22%
SMILES: CCOC(=O)c1ccc2nc(NC(=O)c3ccc(N4CCOCC4)cc3)sc2c1

SMILES: O=C(Nc1nc2ccc(Cl)cc2s1)c1ccc(N2CCOCC2)cc1
inhibition [1]: 60%
IC50 [2]: 370 nM
inhibition [3]: 50%

SMILES: O=C(Nc1nc2ccc(F)cc2s1)c1ccccc1
inhibition [1]: 81%
IC50 [2]: 520 nM
inhibition [3]: 79%
IC50 [4]: 520 nM
Papp at 2.5 h [5]: 15 ×10⁻⁶ cm/s
fold change (FC) [6]: 1.43
fold change (FC) [7]: 2.29
inhibition [8]: Dose-dependent effect
Activity (Mus musculus [9]): Active
fold change (FC) [10]: 1.8 - 2.4
Activity (Mus musculus [11]): Active
inhibition [12]: inactive
inhibition [13]: Active

inhibition [8]: Dose-dependent effect
SMILES: Cc1cnc(-c2cnc(NCCNc3ccc(C#N)cn3)nc2-c2ccc(Cl)cc2Cl)[nH]1

SMILES: O=C(Nc1nc2ccc(F)cc2s1)c1ccc(Cl)cc1
inhibition [1]: 68%
IC50 [2]: 4460 nM
inhibition [3]: 67%
IC50 [4]: 5640 nM

SMILES: COc1ccc2nc(NC(=O)c3ccc(N4CCOCC4)cc3)sc2c1
inhibition [1]: 73%
inhibition [3]: 93%
IC50 [4]: 440 nM

SMILES: O=C(Nc1nc2ccccc2s1)c1ccc(N2CCOCC2)cc1
inhibition [1]: 75%
inhibition [3]: 85%
IC50 [4]: 370 nM
fold change (FC) [6]: 3.25
fold change (FC) [7]: 2.2
inhibition [8]: Dose-dependent effect
Activity (Mus musculus [9]): Active
fold change (FC) [10]: 1.8 - 2.4
Activity (Mus musculus [11]): Active
inhibition [14]: Active
inhibition [15]: Active
inhibition [16]: < 35%
inhibition [12]: inactive
inhibition [13]: Active
inhibition [17]: Active

inhibition [1]: 18%
SMILES: Cc1cccc2sc(NC(=O)c3ccc(N4CCOCC4)cc3)nc12

SMILES: O=C(Nc1nc2ccc(Br)cc2s1)c1ccc(N2CCOCC2)cc1
inhibition [1]: 75%
IC50 [2]: 510 nM
inhibition [3]: 70%
IC50 [4]: 260 nM
Papp at 2.5 h [5]: 4.2 ×10⁻⁶ cm/s
fold change (FC) [6]: 1.25
fold change (FC) [7]: 2
inhibition [8]: Dose-dependent effect
Activity (Mus musculus [9]): Active
fold change (FC) [10]: 1.8 - 2.4
Activity (Mus musculus [11]): Active
inhibition [14]: Active
inhibition [15]: Active
inhibition [12]: inactive
inhibition [13]: Active
inhibition [17]: Active

SMILES: O=C(Nc1nc2ccc(C(F)(F)F)cc2s1)c1ccc(N2CCOCC2)cc1
inhibition [1]: 51%
IC50 [2]: 2270 nM
inhibition [3]: 69%
IC50 [4]: 280 nM

SMILES: CCCOc1ccc2nc(NC(=O)c3ccc(N4CCOCC4)cc3)sc2c1
inhibition [1]: 13%

inhibition [1]: 16%
SMILES: COc1ccc2cc(C(=O)Nc3nc4ccc(F)cc4s3)ccc2c1

SMILES: O=C(Nc1nc2ccc(F)cc2s1)c1ccc(N2CCOCC2)cc1
inhibition [1]: 66%
IC50 [2]: 170 nM
inhibition [3]: 55%
IC50 [4]: 180 nM
fold change (FC) [6]: 1.58
fold change (FC) [7]: 2
inhibition [8]: Dose-dependent effect
Activity (Mus musculus [9]): Active
fold change (FC) [10]: 1.8 - 2.4
Activity (Mus musculus [11]): Active
inhibition [12]: inactive
inhibition [13]: Active

inhibition [1]: 77%
SMILES: CS(=O)(=O)c1ccc2nc(NC(=O)c3ccc(N4CCOCC4)cc3)sc2c1

SMILES: Cc1ccc2nc(NC(=O)c3ccc(N4CCOCC4)cc3)sc2c1
inhibition [1]: 61%
IC50 [2]: 480 nM
inhibition [3]: 71%
fold change (FC) [6]: 1.76
fold change (FC) [7]: 1.79

inhibition [1]: 11%
SMILES: O=C(CCCC(=O)c1ccccc1)Nc1nc2ccc(F)cc2s1

SMILES: N#Cc1cccc(-c2c[nH]c3ncnc(N4CCOCC4)c23)c1
Activity (Mus musculus [9]): Active
fold change (FC) [10]: 1.8 - 2.4
Activity (Mus musculus [11]): Active
